Shown are actives, neighbours in structure and some others; about 5.8% of the full set was active somewhere.
T cruzi growth-1 – T. cruzi intracellular proliferation inhibitors, primary screen, cell-based, beta-gal Tulahuen parasites, NIH3T3 host, luminescence. 77,000 compounds, 5.9% hits. AID 624255, 2012. inhibition, % at 8.34 µM. T. cruzi beta-gal in NIH3T3, GalScreen luminescence, 90 h;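 active means mean inhibition above about 93%, with at least 55% of replicates each passing it, limit read from the data, passing the limit was not always enough; inconclusive means only one of those two conditions holds; inactive means neither condition holds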
KDM4C inh – inhibitors of GASC-1 (KDM4C) histone demethylase, primary screen, biochemical, single concentration HTS. Lysine-specific demethylase 4C (Homo sapiens), Q9H3R0. GST-KDM4C 2-372, H3K9me3 peptide, LANCE TR-FRET. inhibition, % at 12.5 µM. 96,000 compounds, 0.15% hits. AID 720574, 2013;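 active means mean replicate inhibition above about 25%, with at least 55% of replicates also reaching it, limit read from the data, passing the limit was not always enough; inconclusive means only one of those two conditions met; inactive means neither condition met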
Target sequence (Q9H3R0 2-372 limits assumed): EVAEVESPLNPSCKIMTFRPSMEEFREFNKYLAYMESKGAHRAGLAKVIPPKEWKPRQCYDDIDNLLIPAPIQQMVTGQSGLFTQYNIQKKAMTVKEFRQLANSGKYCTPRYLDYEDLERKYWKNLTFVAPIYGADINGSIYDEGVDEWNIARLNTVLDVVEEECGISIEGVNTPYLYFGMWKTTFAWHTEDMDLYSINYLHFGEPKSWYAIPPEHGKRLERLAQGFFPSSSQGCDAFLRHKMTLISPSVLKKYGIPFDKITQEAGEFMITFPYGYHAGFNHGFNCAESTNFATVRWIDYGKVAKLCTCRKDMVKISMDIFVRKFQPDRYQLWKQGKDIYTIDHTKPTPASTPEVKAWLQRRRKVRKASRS
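Material: N-terminal GST-fused human GASC-1 (KDM4C) fragment, residues 2-372. Input: 10 nM enzyme. Incubation: enzyme reaction 30 min, then detection 60 min, both room temperature. Doses: one test concentration per compound. Read-out basis: inhibition from TR-FRET ratio decrease. Detection: LANCE TR-FRET, excitation 340 nm, emissions 618 and 671 nm.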
Pf Dd2 inh – P. falciparum Dd2 growth inhibitors, primary screen, SYBR Green fluorescence, single dose replicates. 72 h; active compounds read low. activity change, % at 10 µM. 94,000 compounds, 2.3% hits. AID 1159554, 2015; in the data active means activity change below about -80%; inconclusive means no clear call, values can overlap the other calls
IDH1 mut inh – inhibitors of IDH1 R132H reductase, primary screen, biochemical, plate reader, single point. diaphorase/resazurin fluorescence, 60 min. inhibition, % at 10 µM. 70,000 compounds, 0.18% hits; in the data active means inhibition above about 34%; inconclusive means no clear call, values can overlap the other calls; inactive means below about 11%;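 further: 0% = DMSO and 100% = no enzyme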
T cruzi growth-2 – T. cruzi intracellular proliferation inhibitors, confirmation, cell-based, NIH3T3 host, beta-gal parasite, luminescence, cherry-pick. shares compounds with T cruzi growth-1. T. cruzi beta-gal in NIH3T3, GalScreen luminescence, 90 h. inhibition, % at 8.35 µM. 5,600 compounds, 72% hits;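 active means mean replicate inhibition above about 95% and at least 55% of replicates individually reaching it, limit read from the data; inconclusive means only one of the two criteria is met; inactive means neither criterion is met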
T cruzi growth-3 – inhibitors of intracellular T. cruzi replication, confirmation, NIH3T3 host cells, beta-gal parasites, cherry-pick, set 2 | 5,600 compounds, 21% hits | AID 651740, 2012 | shares compounds with T cruzi growth-1 | inhibition, % at 2.09 µM | T. cruzi beta-gal in NIH3T3, GalScreen luminescence, 90 h;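 active means mean inhibition above about 95%, with at least 55% of replicates also reaching it, limit read from the data; inconclusive means meets just one of the two conditions; inactive means meets neither condition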;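 further: plate controls were neutral control median for no effect and positive control median for full effect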
NIH3T3 tox – cytotoxicity in mouse NIH/3T3 fibroblasts, confirmation, cytotoxicity control for T. cruzi proliferation inhibitor project, cell-based, cherry-pick, single point | shares compounds with T cruzi growth-1 | NIH/3T3 viability, CellTiter-Glo ATP luminescence, 90 h | cytotoxicity (signal decrease), % at 8.35 µM | 5,600 compounds, 14% hits;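 active means mean signal decrease across replicates above about 35% based on untreated-well scatter, with enough replicates individually passing, limit read from the data; inconclusive means no rule stated though some were filed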;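 further: 0% = median of neutral control wells and 100% = median of positive control wells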
NIH3T3 tox 2 – NIH/3T3 fibroblast cytotoxicity, confirmation, cytotoxicity control, cell-based, cherry-pick, single point, set 2. shares compounds with T cruzi growth-1. NIH/3T3 viability, CellTiter-Glo ATP luminescence, 90 h. inhibition, % at 24.9 µM. 5,600 compounds, 56% hits. AID 651744, 2012;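 active means mean loss of cell viability signal at or above a set limit, and enough replicates individually reaching it; inconclusive means meets only the mean limit or only the replicate share; inactive means meets neither condition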;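 further: 0% = median of neutral control wells and 100% = median of positive control wells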
* marks the source's active call; other numbers are inactive results; ? = inconclusive; nt = not tested or not shown.

SMILES | T cruzi growth-1 | KDM4C inh | Pf Dd2 inh | IDH1 mut inh | T cruzi growth-2 | T cruzi growth-3 | NIH3T3 tox | NIH3T3 tox 2
COc1cccc(-c2ccc([C@H]3[C@@H](CO)N4CCCCN(C(=O)Cc5ccncc5)C[C@@H]34)cc2)c1 | 111* | 0 | -51 | nt | 110* | 49 | 12 | 24
O=C(Cc1ccncc1)N1CCCCN2[C@H](CO)[C@H](c3ccc(-c4ccncc4)cc3)[C@@H]2C1 | 102* | 1 | -75 | nt | 50 | -25 | -2 | -10
COc1cccc(-c2ccc([C@@H]3[C@@H](CO)N4CCCCN(C(=O)Cc5ccncc5)C[C@H]34)cc2)c1 | 114* | 0 | -31 | nt | 102* | 38 | 25 | 38*
O=C(Cc1ccccc1)N1CCCCN2[C@@H](CO)[C@@H](c3ccc(-c4ccccc4)cc3)[C@@H]2C1 | ? | -1 | -19 | nt | 104* | 56 | 16 | 105*
N#Cc1cccc(-c2ccc([C@H]3[C@@H](CO)N4CCCCN(C(=O)Cc5ccccc5)C[C@@H]34)cc2)c1 | 110* | 0 | 30 | nt | 103* | 77 | -5 | 0
O=C(Cc1ccccc1)N1CCCCN2[C@H](CO)[C@@H](c3ccc(-c4ccccc4)cc3)[C@H]2C1 | 100* | -1 | 0 | nt | ? | 36 | 11 | 105*
N#Cc1cccc(-c2ccc([C@@H]3[C@H](CO)N4CCCCN(C(=O)Cc5ccncc5)C[C@@H]34)cc2)c1 | 92 | 0 | -42 | nt | nt | nt | nt | nt
COCC(=O)N1[C@@H]2Cn3c(ccc(C4=CCCC4)c3=O)[C@H]1[C@@H](C(=O)OC)[C@@H]2CO | -13 | 0 | 15 | nt | nt | nt | nt | nt
O=C(Cc1cccnc1)N1CCCCN2[C@H](CO)[C@H](c3ccc(C#CC4CC4)cc3)[C@@H]2C1 | 87 | nt | -17 | nt | nt | nt | nt | nt
N#Cc1cccc(-c2ccc([C@H]3[C@@H](CO)N4CCCCN(C(=O)Cc5ccccc5)C[C@H]34)cc2)c1 | 109* | -1 | 6 | nt | 111* | 81 | 19 | 56*
COc1cccc(-c2ccc([C@@H]3[C@@H](CO)N4CCCCN(C(=O)Cc5ccncc5)C[C@@H]34)cc2)c1 | 63 | 0 | -52 | nt | nt | nt | nt | nt
COC(=O)[C@@H]1[C@@H](CO)[C@@H]2Cn3c(ccc(-c4cccc(F)c4)c3=O)[C@H]1N2Cc1cccnc1 | 5 | 3 | -25 | nt | nt | nt | nt | nt
COC(=O)[C@H]1[C@H](CO)[C@H]2Cn3c(ccc(C4=CCCC4)c3=O)[C@@H]1N2S(=O)(=O)c1cn(C)cn1 | 16 | 3 | 3 | nt | nt | nt | nt | nt
COc1ccc(-c2ccc3n(c2=O)C[C@H]2[C@H](CO)[C@@H](C(=O)O)[C@@H]3N2C(=O)c2ccccc2F)cc1 | 19 | -1 | nt | nt | nt | nt | nt | nt
O=C(Cc1ccccn1)N1CCCCN2[C@H](CO)[C@H](c3ccc(-c4ccccc4)cc3)[C@H]2C1 | 41 | -1 | -13 | nt | nt | nt | nt | nt
COC(=O)[C@H]1[C@H](CO)[C@H]2Cn3c(ccc(-c4ccccc4)c3=O)[C@@H]1N2CC1CCCC1 | nt | -1 | -8 | nt | nt | nt | nt | nt
CN(C)CC#Cc1ccc([C@@H]2[C@@H](CO)N3CCCCN(C(=O)Cc4ccccn4)C[C@H]23)cc1 | 114* | 4 | -16 | nt | 48 | 15 | 16 | 1
O=C(Cc1ccncc1)N1CCCCN2[C@@H](CO)[C@@H](c3ccc(C#CC4(O)CCCC4)cc3)[C@@H]2C1 | 110* | 0 | -10 | nt | 26 | -14 | -17 | -9
COc1ccc2c(c1OC)CN1CCc3cc4c(cc3C1C2)OCO4 (centres undefined) | nt | nt | nt | -3 | nt | nt | nt | nt
C/C=C/c1ccc([C@@H]2[C@H]3CN(C(=O)Cc4ccncc4)CCCCN3[C@H]2CO)cc1 | 60 | 0 | -32 | nt | nt | nt | nt | nt
COc1cccc(-c2ccc([C@@H]3[C@H](CO)N4CCCCN(C(=O)Cc5ccncc5)C[C@@H]34)cc2)c1 | ? | -1 | -44 | nt | 83 | 18 | 9 | 35*
N#Cc1c(Cl)cccc1Cl | nt | nt | nt | 0 | nt | nt | nt | nt
N#Cc1cccc(-c2ccc([C@H]3[C@@H](CO)N4CCCCN(C(=O)Cc5ccncc5)C[C@H]34)cc2)c1 | 81 | -1 | -24 | nt | nt | nt | nt | nt
COc1ccc(-c2ccc([C@@H]3[C@H](CO)N4CCCCN(C(=O)Cc5ccccc5)C[C@@H]34)cc2)cc1 | 99* | -2 | -30 | nt | 104* | 78 | 26 | 106*
COc1cccc(-c2ccc([C@H]3[C@H](CO)N4CCCCN(C(=O)Cc5ccncc5)C[C@@H]34)cc2)c1 | 73 | 0 | -40 | nt | nt | nt | nt | nt
CC=Cc1ccc2n(c1=O)C[C@@H]1[C@@H](CO)[C@H](C(=O)OC)[C@H]2N1S(=O)(=O)c1cccc(C)c1 (mixture of isomers) | 22 | 1 | nt | nt | nt | nt | nt | nt
O=C(Cc1ccccn1)N1CCCCN2[C@H](CO)[C@H](c3ccc(C#Cc4ccccc4)cc3)[C@H]2C1 | 105* | -1 | -41 | nt | 102* | 62 | 52* | 107*
COC(=O)[C@@H]1[C@@H](CO)[C@@H]2Cn3c(ccc(-c4cccc(F)c4)c3=O)[C@H]1N2Cc1ccncc1 | -8 | 1 | 19 | nt | nt | nt | nt | nt

High-throughput results: PubChem, Broad Institute
